Experimental data from ChEMBL document CHEMBL1149302, “Design, synthesis, and pharmacological characterization of novel, potent NMDA receptor antagonists” (J Med Chem, 2004).
Calls of active or inactive are those of the source. No cut-off for these calls is given here.

Experiments:
Glutamate NMDA receptor [1] = experiment: Displacement of [3H]CGP-39653 from rat brain NMDA receptor
Outline: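 Rat brain membranes prepared per Ransom and Stec with modifications. Binding with 2 nM [3H]CGP 39653, with bound radioactivity measured by scintillation counting. Racemates tested. Values are antilog of log mean of at least three experiments.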

[2] = Displacement of [3H]AMPA from rat cortex AMPA receptor
Outline: (§1)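 Rat brain membranes prepared per Ransom and Stec with modifications. Radioligand binding with 5 nM [3H]AMPA, or 5 nM [3H]kainic acid in the absence of CaCl2. Bound radioactivity measured by scintillation counting. Racemates tested. Values are antilog of log mean of at least three experiments.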

[3] = Displacement of [3H]kainic acid from rat brain kainate receptor; outline: as §1
Mus musculus [4] = experiment: Anticonvulsant activity in ip dosed DBA/2 mouse assessed as inhibition of clonic seizures; format: functional; details: DBA/2, ip
Outline: (§2)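 Male DBA/2 mice (6-12 g, 22-26 days old) dosed ip in 100 μL/10 g. Compounds dissolved in 0.1 mM NaOH and brought to pH 7.3-7.7 with phosphate buffer; vehicle water. 45 min after dosing, a 110 dB bell sounded for 60 s or until clonic seizure onset. Seizure scoring: wild running 1, clonus 2, tonic extension 3, respiratory arrest 4. ED50 reported in μmol/kg.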

Mus musculus [5] = experiment: Anticonvulsant activity in ip dosed DBA/2 mouse assessed as inhibition of tonic extension seizures; format: functional; details: DBA/2, ip; outline: as §2
[6] = biological target: Metabotropic glutamate receptor 1 (Rattus norvegicus) (UniProt P23385); experiment: Activity at rat mGluR1 expressed in CHO cells at 1 mM; format: cell-based
Outline: (§3)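 Rat mGluR1α, mGluR2, mGluR4a and mGluR5a each expressed in CHO cell lines. Compounds tested at 1 mM for both agonist and antagonist activity.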

[7] = biological target: Metabotropic glutamate receptor 5 (Rattus norvegicus) (UniProt P31424); experiment: Activity at rat mGluR5a expressed in CHO cells at 1 mM; format: cell-based; outline: as §3
[8] = biological target: Metabotropic glutamate receptor 2 (Rattus norvegicus) (UniProt P31421); experiment: Activity at rat mGluR2 expressed in CHO cells at 1 mM; format: cell-based; outline: as §3
[9] = biological target: Metabotropic glutamate receptor 4 (Rattus norvegicus) (UniProt P31423); experiment: Activity at rat mGluR4a expressed in CHO cells at 1 mM; format: cell-based; outline: as §3
[10] = Activity at NMDA receptor in rat corticle slice assessed as antagonism of 10 uM NMDA-induced response; format: functional
Outline: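 Modified rat cortical wedge preparation; depolarizing responses induced by NMDA (10 μM) recorded and antagonism measured. Racemates tested. Values are antilog of the log mean of at least three individual experiments, with ±SEM on a logarithmic distribution.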

Rattus norvegicus [11] = organism: Rattus norvegicus; experiment: Activity at AMPA receptor in rat cortical slice assessed as antagonism of 5 uM AMPA-induced response; format: functional
Rattus norvegicus [12] = organism: Rattus norvegicus; experiment: Activity at Kainate receptor in rat cortical slice assessed as antagonism of 5 uM kainic acid-induced response; format: functional
Mus musculus [13] = experiment: Induction of sedation in DBA/2 mouse at 100 […], ip; format: functional, organism-based
Mus musculus [14] = experiment: Reduction of locomotor activity in DBA/2 mouse at 100 […], ip; format: functional, organism-based
Glutamate NMDA receptor [15] = experiment: Displacement of [3H]CPP from rat brain NMDA receptor

Metabotropic glutamate receptor 2 (Rattus norvegicus), sequence (P31421 19-872 limits assumed): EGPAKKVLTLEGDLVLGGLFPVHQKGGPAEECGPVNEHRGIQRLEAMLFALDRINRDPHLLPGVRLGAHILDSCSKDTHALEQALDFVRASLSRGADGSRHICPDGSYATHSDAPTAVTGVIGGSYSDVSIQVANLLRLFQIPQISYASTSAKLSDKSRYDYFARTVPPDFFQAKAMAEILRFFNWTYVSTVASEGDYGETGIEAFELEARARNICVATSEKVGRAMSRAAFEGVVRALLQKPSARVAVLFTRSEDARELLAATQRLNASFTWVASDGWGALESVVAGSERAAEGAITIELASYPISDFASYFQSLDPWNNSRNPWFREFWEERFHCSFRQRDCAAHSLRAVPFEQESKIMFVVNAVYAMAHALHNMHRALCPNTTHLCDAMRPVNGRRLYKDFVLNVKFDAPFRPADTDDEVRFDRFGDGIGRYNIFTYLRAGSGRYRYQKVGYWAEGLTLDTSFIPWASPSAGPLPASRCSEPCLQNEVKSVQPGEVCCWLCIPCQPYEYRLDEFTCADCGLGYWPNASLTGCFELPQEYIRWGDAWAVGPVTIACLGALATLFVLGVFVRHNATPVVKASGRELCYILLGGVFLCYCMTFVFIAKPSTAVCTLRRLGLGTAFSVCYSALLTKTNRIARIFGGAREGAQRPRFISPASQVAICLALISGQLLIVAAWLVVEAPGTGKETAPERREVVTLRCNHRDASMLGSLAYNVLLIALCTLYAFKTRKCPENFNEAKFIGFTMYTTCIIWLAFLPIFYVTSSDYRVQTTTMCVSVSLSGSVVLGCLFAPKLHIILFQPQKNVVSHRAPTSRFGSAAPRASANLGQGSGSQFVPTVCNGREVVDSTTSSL
Metabotropic glutamate receptor 4 (Rattus norvegicus), sequence (P31423 whole entry): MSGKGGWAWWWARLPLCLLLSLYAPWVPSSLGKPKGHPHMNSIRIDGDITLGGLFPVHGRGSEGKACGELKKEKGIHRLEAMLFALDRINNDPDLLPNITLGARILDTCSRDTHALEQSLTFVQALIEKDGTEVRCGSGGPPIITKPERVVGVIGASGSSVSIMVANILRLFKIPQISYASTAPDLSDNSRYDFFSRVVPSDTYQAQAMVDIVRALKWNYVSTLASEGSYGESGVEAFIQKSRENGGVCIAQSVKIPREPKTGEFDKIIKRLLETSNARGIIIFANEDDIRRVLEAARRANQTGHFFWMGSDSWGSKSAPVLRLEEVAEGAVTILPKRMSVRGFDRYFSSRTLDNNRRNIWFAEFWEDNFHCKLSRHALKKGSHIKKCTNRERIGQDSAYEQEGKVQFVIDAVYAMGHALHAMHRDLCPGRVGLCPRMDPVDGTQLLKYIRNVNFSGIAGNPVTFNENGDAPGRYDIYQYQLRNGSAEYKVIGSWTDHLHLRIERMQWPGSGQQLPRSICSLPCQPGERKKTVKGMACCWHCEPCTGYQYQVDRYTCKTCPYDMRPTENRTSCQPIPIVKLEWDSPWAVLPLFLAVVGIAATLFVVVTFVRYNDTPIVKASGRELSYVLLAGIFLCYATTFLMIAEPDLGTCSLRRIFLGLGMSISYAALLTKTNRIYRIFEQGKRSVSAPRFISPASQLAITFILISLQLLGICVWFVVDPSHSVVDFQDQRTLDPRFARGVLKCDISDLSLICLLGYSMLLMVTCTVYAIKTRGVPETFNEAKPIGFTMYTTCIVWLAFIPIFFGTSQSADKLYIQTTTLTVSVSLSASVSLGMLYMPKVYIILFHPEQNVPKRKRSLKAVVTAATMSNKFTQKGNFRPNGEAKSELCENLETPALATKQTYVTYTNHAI
Metabotropic glutamate receptor 5 (Rattus norvegicus), sequence (P31424 21-1203 limits assumed): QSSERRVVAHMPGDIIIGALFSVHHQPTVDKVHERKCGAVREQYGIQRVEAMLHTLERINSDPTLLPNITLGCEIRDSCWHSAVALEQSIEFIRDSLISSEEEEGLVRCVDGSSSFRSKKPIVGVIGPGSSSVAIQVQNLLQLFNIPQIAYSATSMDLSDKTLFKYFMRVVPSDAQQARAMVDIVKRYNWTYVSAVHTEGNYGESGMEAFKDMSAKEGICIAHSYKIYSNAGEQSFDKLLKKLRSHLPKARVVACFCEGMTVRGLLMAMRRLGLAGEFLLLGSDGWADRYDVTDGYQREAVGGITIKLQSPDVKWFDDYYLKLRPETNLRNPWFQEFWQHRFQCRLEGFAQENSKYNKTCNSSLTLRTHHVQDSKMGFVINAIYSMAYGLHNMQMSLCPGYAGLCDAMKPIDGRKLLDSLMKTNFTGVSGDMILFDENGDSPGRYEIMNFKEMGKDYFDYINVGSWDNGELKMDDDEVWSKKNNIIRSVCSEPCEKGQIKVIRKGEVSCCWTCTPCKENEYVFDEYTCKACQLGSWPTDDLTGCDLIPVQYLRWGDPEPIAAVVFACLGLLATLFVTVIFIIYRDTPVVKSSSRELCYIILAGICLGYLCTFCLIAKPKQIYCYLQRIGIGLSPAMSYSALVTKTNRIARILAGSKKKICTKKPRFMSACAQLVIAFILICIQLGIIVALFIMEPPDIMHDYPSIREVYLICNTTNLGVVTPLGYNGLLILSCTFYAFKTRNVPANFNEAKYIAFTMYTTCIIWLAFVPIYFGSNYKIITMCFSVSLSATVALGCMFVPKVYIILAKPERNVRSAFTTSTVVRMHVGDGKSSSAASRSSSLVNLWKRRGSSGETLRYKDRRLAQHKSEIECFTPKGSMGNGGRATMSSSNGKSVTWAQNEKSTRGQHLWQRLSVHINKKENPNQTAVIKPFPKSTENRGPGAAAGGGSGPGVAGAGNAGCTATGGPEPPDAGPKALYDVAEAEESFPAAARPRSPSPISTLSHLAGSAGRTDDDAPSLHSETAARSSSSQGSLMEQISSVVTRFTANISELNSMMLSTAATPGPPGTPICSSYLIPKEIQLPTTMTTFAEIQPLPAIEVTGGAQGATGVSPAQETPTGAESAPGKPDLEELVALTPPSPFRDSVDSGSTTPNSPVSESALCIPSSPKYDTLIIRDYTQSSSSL
Metabotropic glutamate receptor 1 (Rattus norvegicus), sequence (P23385 19-1199 limits assumed): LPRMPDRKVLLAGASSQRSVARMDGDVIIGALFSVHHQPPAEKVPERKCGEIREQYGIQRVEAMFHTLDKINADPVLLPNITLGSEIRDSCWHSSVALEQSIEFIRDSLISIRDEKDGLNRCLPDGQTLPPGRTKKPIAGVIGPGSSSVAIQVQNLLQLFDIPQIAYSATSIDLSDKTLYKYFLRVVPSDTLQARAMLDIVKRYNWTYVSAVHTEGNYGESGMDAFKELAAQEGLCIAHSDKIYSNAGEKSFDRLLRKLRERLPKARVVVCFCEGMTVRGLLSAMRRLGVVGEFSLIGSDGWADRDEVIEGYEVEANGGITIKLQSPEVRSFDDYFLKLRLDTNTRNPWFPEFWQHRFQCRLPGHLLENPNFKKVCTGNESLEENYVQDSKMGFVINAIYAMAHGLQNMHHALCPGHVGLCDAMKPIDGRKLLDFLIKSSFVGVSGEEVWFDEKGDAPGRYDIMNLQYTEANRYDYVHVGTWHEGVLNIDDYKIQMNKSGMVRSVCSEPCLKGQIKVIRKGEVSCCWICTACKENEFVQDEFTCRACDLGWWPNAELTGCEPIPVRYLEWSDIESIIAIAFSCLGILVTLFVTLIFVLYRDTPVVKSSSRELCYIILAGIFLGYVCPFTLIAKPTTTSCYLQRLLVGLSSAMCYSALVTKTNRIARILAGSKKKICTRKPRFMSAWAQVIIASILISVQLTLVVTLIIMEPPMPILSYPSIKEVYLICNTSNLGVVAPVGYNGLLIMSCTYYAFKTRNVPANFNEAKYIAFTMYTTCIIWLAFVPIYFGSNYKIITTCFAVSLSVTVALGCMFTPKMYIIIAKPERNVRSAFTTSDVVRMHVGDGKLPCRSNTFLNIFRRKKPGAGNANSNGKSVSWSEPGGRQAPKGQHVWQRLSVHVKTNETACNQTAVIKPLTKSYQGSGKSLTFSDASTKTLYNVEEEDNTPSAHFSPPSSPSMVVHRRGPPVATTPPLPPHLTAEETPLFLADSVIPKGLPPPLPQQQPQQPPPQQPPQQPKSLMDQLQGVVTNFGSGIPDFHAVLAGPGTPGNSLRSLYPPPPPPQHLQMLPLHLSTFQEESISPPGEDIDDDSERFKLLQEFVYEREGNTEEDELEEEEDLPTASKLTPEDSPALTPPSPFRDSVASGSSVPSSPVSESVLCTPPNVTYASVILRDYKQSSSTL

| Structure (SMILES) | Ki (Glutamate NMDA receptor [1]) | IC50 [2] | IC50 [3] | ED50 (Mus musculus [4]) | ED50 (Mus musculus [5]) | Activity [6] | Activity [7] | Activity [8] | Activity [9] | IC50 [10] | Activity (Rattus norvegicus [11]) | Activity (Rattus norvegicus [12]) | Activity (Mus musculus [13]) | Activity (Mus musculus [14]) | Ki (Glutamate NMDA receptor [15]) |
| --- | --- | --- | --- | --- | --- | --- | --- | --- | --- | --- | --- | --- | --- | --- | --- |
| N[C@H](C[C@@H]1CC(C(=O)O)=NO1)C(=O)O (relative stereo) | 0.96 µM | > 100 µM | > 100 µM | 29.9 µmol/kg | 19.7 µmol/kg | inactive | inactive | inactive | inactive | – | – | – | – | – | – |
| O=C1NC(=O)C(c2ccccc2)(c2ccccc2)N1 [PHENYTOIN] | – | – | – | 9.1 µmol/kg | 7.3 µmol/kg | – | – | – | – | – | – | – | – | – | – |
| CC1(C)ON=C(C(=O)O)[C@H]1C[C@H](N)C(=O)O (relative stereo) | 79 µM | 12 µM | > 100 µM | – | – | inactive | inactive | inactive | inactive | – | – | – | – | – | – |
| CC1(C)ON=C(C(=O)O)[C@H]1C[C@@H](N)C(=O)O (relative stereo) | > 100 µM | > 100 µM | > 100 µM | – | – | inactive | inactive | inactive | inactive | – | – | – | – | – | – |
| N[C@@H](C[C@@H]1CC(C(=O)O)=NO1)C(=O)O (relative stereo) | 0.21 µM | > 100 µM | > 100 µM | 17.9 µmol/kg | 13.9 µmol/kg | inactive | inactive | inactive | inactive | 14.2 µM | inactive | inactive | Active | Active | – |
| N[C@@]1(C(=O)O)C[C@@H]2ON=C(C(=O)O)[C@@H]2C1 (racemic) | 0.37 µM | > 100 µM | > 100 µM | 28 µmol/kg | 22 µmol/kg | – | – | – | – | – | – | – | – | – | – |
| O=C(O)C1CN(C/C=C/P(=O)(O)O)CCN1 (single isomer, unassigned; (-)) | – | – | – | 3.5 µmol/kg | 1.3 µmol/kg | – | – | – | – | – | – | – | – | – | 0.04 µM |
